PMC5563391 (Investigational new drugs, 2015)

Tests used:
[1] = Phase 1 pharmacokinetics of ilorasertib in plasma; format: in vivo, human; conditions: for AUC(0-t) / AUC(0-inf) / half-life: human, plasma, po; for half-life: 480 mg, t1/2, arm B
Summary of the method: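 Arm A patients took oral test compound once weekly, in the morning, on days 1, 8 and 15 of 28-day cycles, at 10–690 mg. Plasma was sampled intensively up to 72 h after dosing on days 1 and 15. Noncompartmental analysis gave Cmax, Tmax, t½, AUCt and AUC∞, plus dose-normalized values. Results are summarized by dose level as mean ± SD, with individual values where N=1.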

[2] = tested on: patients with advanced hematologic malignancies; experiment: Clinical response; format: in vivo, human
Summary of the method: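 Patients received the test compound in one of four arms, each on a 28-day cycle. Arm A took it orally once weekly on days 1, 8 and 15, and arm B orally on days 1, 2, 8, 9, 15 and 16. Arm C added IV or SC azacitidine on days 1–7 to the once-weekly oral schedule. Arm D received it IV on days 1, 8 and 15. Response used revised International Working Group criteria, or NCCN guidelines for CML.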

[3] = tested on: patients with hematologic malignancies; experiment: Phase 1 safety and tolerability; format: in vivo
Summary of the method: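 Four arms each ran 28-day cycles: oral once weekly (A), oral twice weekly (B), oral once weekly with IV/SC azacitidine on days 1–7 (C), and IV once weekly (D). Dose escalation followed a modified continual reassessment method, with MTD defined as a 30% DLT rate by logistic regression. Toxicity was graded continuously by CTCAE v4.0, with labs, ECG, MUGA/echocardiogram and vital signs monitored.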

SMILES: Nc1ncc(-c2cnn(CCO)c2)c2scc(-c3ccc(NC(=O)Nc4cccc(F)c4)cc3)c12 [Ilorasertib]
- AUC(0-t) ([1]; 320 mg, AUC0–24, arm B, oral twice weekly, 320 mg, day 1, N=6, mean ± SD): 29700 ± 19000 ng·h/mL
- AUC(0-t) ([1]; 320 mg, AUC0–24, arm B, oral twice weekly, 320 mg, day 15, N=4, mean ± SD): 30700 ± 15000 ng·h/mL
- AUC(0-inf) ([1]; 340 mg): 6010 ± 710 ng·h/mL
- AUC(0-inf) ([1]; 440 mg): 14100 ± 7940 ng·h/mL
- AUC(0-t) ([1]; 440 mg): 13500 ± 7520 ng·h/mL
- half-life ([1]; oral twice weekly, day 1, N=7): 14.9 ± 3.2 h
- half-life ([1]; oral twice weekly, day 15, N=7): 15.3 ± 5.1 h
- AUC(0-inf) ([1]; 540 mg): 6010 ± 1230 ng·h/mL
- AUC(0-t) ([1]; 540 mg, AUC0–24, arm A, oral once weekly, first dose, N=3, mean ± SD): 5800 ± 1080 ng·h/mL
- AUC(0-inf) ([1]; 640 mg): 20300 ± 15000 ng·h/mL
- AUC(0-t) ([1]; 640 mg, AUC0–24, arm A, oral once weekly, first dose, N=6, mean ± SD): 19700 ± 14800 ng·h/mL
- AUC(0-inf) ([1]; 690 mg): 8460 ng·h/mL
- renal excretion of ilorasertib as the parent drug ([1]; in vivo): negligible
- dose proportionality of Cmax and AUC∞ ([1]; oral, 80- to 690-mg dose range): generally dose proportional
- patients with a best response of stable disease ([2]; 52 patients): Twelve
- patients with an objective response ([2]; AML patients, among 52 patients): 3
- patients with CR with incomplete blood count recovery (CRi) ([2]; AML, arm A, 640 mg, end of cycle 1): 1
- patients with complete response (CR) ([2]; AML, arm A, 690 mg, end of cycle 8): 1
- patients with partial response ([2]; AML, arm B, 480 mg, end of cycle 2): 1
- patients reporting grade 3 or 4 adverse events ([3]; 42 of 52 patients): 80.8%
- patients reporting at least 1 treatment-emergent adverse event ([3]; 51 of 52 patients): 98.1%
- grade 3/4 adverse event: anemia ([3]; 52 patients, all arms): 13.5%
- grade 3/4 adverse event: hypertension ([3]; 52 patients, all arms): 28.8%
- grade 3/4 adverse event: hypokalemia ([3]; 52 patients, all arms): 15.4%
- grade 3/4 adverse event: hypophosphatemia ([3]; 52 patients, all arms): 11.5%
- grade 3 or 4 adverse events related to ilorasertib: hypertension ([3]; 52 patients, all arms): 17.3%
- grade 3 or 4 adverse events related to ilorasertib: pancreatitis ([3]; 52 patients, all arms): 3.8%
- grade 3 or 4 adverse events related to ilorasertib: proteinuria ([3]; 52 patients, all arms): 3.8%
- Treatment-emergent adverse events, any grade: Anemia ([3]; all arms, N=52): 7 (13.5) n (%)
- Treatment-emergent adverse events, any grade: Any event ([3]; all arms, N=52): 51 (98.1) n (%)
- Treatment-emergent adverse events, any grade: Arthralgia ([3]; all arms, N=52): 8 (15.4) n (%)
- Treatment-emergent adverse events, any grade: Bone pain ([3]; all arms, N=52): 8 (15.4) n (%)
- Treatment-emergent adverse events, any grade: Decreased appetite ([3]; all arms, N=52): 8 (15.4 n (%)
- Treatment-emergent adverse events, any grade: Diarrhea ([3]; all arms, N=52): 23 (44.2) n (%)
- Treatment-emergent adverse events, any grade: Epistaxis ([3]; all arms, N=52): 7 (13.5) n (%)
- Treatment-emergent adverse events, any grade: Fatigue ([3]; all arms, N=52): 11 (21.2) n (%)
- Treatment-emergent adverse events, any grade: Headache ([3]; all arms, N=52): 8 (15.4) n (%)
- Treatment-emergent adverse events, any grade: Hypertension ([3]; all arms, N=52): 17 (32.7) n (%)
- Treatment-emergent adverse events, any grade: Hypokalemia ([3]; all arms, N=52): 18 (34.6) n (%)
- Treatment-emergent adverse events, any grade: Hypomagnesemia ([3]; all arms, N=52): 10 (19.2) n (%)
- Treatment-emergent adverse events, any grade: Hypophosphatemia ([3]; all arms, N=52): 9 (17.3) n (%)
- Treatment-emergent adverse events, any grade: Nausea ([3]; all arms, N=52): 23 (44.2) n (%)
- Treatment-emergent adverse events, any grade: Peripheral edema ([3]; all arms, N=52): 11 (21.2) n (%)
- Treatment-emergent adverse events, any grade: Proteinuria ([3]; all arms, N=52): 19 (36.5) n (%)
- Treatment-emergent adverse events, any grade: Pyrexia ([3]; all arms, N=52): 8 (15.4) n (%)
- Treatment-emergent adverse events, any grade: Vomiting ([3]; all arms, N=52): 10 (19.2) n (%)
- Treatment-emergent adverse events, grade 3/4: Acute renal failure ([3]; all arms, N=52): 3 (5.8) n (%)
- Treatment-emergent adverse events, grade 3/4: Anemia ([3]; all arms, N=52): 7 (13.5) n (%)
- Treatment-emergent adverse events, grade 3/4: Any grade 3/4 event ([3]; all arms, N=52): 42 (80.8) n (%)
- Treatment-emergent adverse events, grade 3/4: Bacteremia ([3]; all arms, N=52): 3 (5.8) n (%)
- Treatment-emergent adverse events, grade 3/4: Febrile neutropenia ([3]; all arms, N=52): 4 (7.7) n (%)
- Treatment-emergent adverse events, grade 3/4: Fungal pneumonia ([3]; all arms, N=52): 4 (7.7) n (%)
- Treatment-emergent adverse events, grade 3/4: Hypertension ([3]; all arms, N=52): 15 (28.8) n (%)
- Treatment-emergent adverse events, grade 3/4: Hypokalemia ([3]; all arms, N=52): 8 (15.4) n (%)
- Treatment-emergent adverse events, grade 3/4: Hypophosphatemia ([3]; all arms, N=52): 6 (11.5) n (%)
- Treatment-emergent adverse events, grade 3/4: Hypotension ([3]; all arms, N=52): 3 (5.8) n (%)
- Treatment-emergent adverse events, grade 3/4: Pneumonia ([3]; all arms, N=52): 4 (7.7) n (%)
- Treatment-emergent adverse events, grade 3/4: Proteinuria ([3]; all arms, N=52): 4 (7.7) n (%)
- Treatment-emergent adverse events, grade 3/4: Sepsis ([3]; all arms, N=52): 3 (5.8) n (%)
- DLTs ([3]; arm A, PO once weekly monotherapy, 640 mg, 6 patients): Grade 3 pancreatitis ^a
- recommended phase 2 dose (RPTD) ([3]; arm A, oral monotherapy once weekly): 540 mg
- DLTs ([3]; arm B, 320 or 480 mg twice weekly): No DLTs
- recommended phase 2 dose (RPTD) ([3]; arm B, oral monotherapy twice weekly): 480 mg
- DLTs ([3]; arm D, IV once weekly, 32 mg): No DLTs
